Laboratory results from ChEMBL document CHEMBL4219150, “Fragment-Based Approach to Targeting Inosine-5'-monophosphate Dehydrogenase (IMPDH) from Mycobacterium tuberculosis” (J Med Chem, 2018).
≈ marks a conversion by molar mass, not a printed value.

Experiments:
[1] = test system: Mycobacterium tuberculosis; test: Antibacterial activity against Mycobacterium tuberculosis H37Rv assessed as inhibition of bacterial growth after 7 days by alamar blue fluorescence-based broth microdilution assay; assay type: functional; settings: 168 h
Method in brief: (§1)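 Mtb H37Rv grown to mid-exponential phase in Middlebrook 7H9 with OADC, 0.2% glycerol, 0.05% Tween-80. Compounds in DMSO (1%) tested at 8 concentrations; rifampin and isoniazid as positive controls. ~10^5 bacteria per well, 37°C for 7 d, then Alamar Blue for a further 24 h at 37°C. Fluorescence read at ex 544/em 590 nm. Data normalised to min/max inhibition controls; MIC90 taken from the dose-response curve.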

[2] = molecular target: Inosine-5'-monophosphate dehydrogenase (Mycobacterium tuberculosis (strain ATCC 25618 / H37Rv)) (UniProt P9WKI7); test: Uncompetitive inhibition of Mycobacterium tuberculosis H37Rv IMPDH assessed as reduction in NADH production preincubated for 5 mins followed by substrate IMP addition at increasing concentration measured for 32 mins in presence of a constant concentration of NAD+ by Lineweaver-Burk plot analysis
Sequence of Inosine-5'-monophosphate dehydrogenase (Mycobacterium tuberculosis (strain ATCC 25618 / H37Rv)) (P9WKI7 whole entry): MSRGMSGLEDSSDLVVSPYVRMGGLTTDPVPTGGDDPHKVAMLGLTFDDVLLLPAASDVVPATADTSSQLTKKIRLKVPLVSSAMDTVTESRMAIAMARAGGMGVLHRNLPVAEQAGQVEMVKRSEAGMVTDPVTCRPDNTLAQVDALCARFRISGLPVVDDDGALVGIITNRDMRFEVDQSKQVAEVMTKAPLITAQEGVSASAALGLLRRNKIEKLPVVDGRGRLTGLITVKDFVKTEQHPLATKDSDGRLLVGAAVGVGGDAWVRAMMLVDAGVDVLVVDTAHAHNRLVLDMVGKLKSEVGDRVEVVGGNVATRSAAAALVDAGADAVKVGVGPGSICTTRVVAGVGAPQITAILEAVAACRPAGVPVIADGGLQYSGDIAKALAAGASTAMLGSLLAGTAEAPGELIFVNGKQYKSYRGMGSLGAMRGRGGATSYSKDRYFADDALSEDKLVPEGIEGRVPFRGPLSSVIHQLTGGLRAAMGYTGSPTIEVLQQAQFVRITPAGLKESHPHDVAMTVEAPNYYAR

[3] = test system: Mycobacterium tuberculosis; test: Antibacterial activity against Mycobacterium tuberculosis after 7 days by Alamar Blue assay; assay type: functional; settings: 168 h; method in brief: as §1
[4] = test system: Mycobacterium tuberculosis; test: Antibacterial activity against Mycobacterium tuberculosis ATCC 27294 after 7 days by broth microdilution method; assay type: functional; settings: ATCC 27294, 168 h
[5] = test system: Mycobacterium tuberculosis; test: Antibacterial activity against Mycobacterium tuberculosis; assay type: functional; method in brief: as §1

Row | SMILES | MIC90 [1] | also measured
1 | CC(Oc1ccc(-c2cn(C)cn2)cc1)C(=O)Nc1nc(-c2ccc(Br)cc2)c[nH]1 (stereo not given) | ≥ 50 µM | 
2 | CC(Oc1ccc(-c2cn(C)cn2)cc1)C(=O)Nc1nc(-c2ccc(Br)cc2)co1 (stereo not given) | ≥ 50 µM | 
3 | COc1ccc(OC(C)C(=O)Nc2ccc(I)cc2)cc1 (stereo not given) |  | alphaKi [2]: 0.603 µM; MIC [3]: 12.5 µM (≈ 4.97 µg/mL)
4 | COc1c(C)c2c(c(O)c1C/C=C(\C)Cn1cc(COC[C@H]3O[C@@H](n4cnc5c(N)ncnc54)[C@H](O)[C@@H]3O)nn1)C(=O)OC2 |  | MIC [4]: 100 µM (≈ 60.9 µg/mL)
5 | Cc1n[nH]c(C)c1S(=O)(=O)Nc1ccc2c[nH]nc2c1 |  | MIC [5]: 2 µM (≈ 0.583 µg/mL)
6 | CC(Oc1ccc(-c2cn(C)cn2)cc1)C(=O)Nc1nc(-c2ccccc2)c[nH]1 (stereo not given) | ≥ 50 µM | 
7 | CC(Oc1ccc(-c2cn(C)cn2)cc1)C(=O)Nc1nc(-c2ccc(N3CCOCC3)cc2)c[nH]1 (stereo not given) | ≥ 50 µM | 
8 | C=C(C)c1cccc(C(C)(C)NC(=O)Nc2ccc(Cl)c(C(=O)N(C)C)c2)c1 |  | MIC [4]: 5 µM (≈ 2 µg/mL)
9 | CC(Oc1ccc(-c2cn(C)cn2)cc1)C(=O)Nc1nc(-c2ccc(I)cc2)c[nH]1 (stereo not given) | ≥ 50 µM | 
10 | CC(Oc1ccc(-c2cn(C)cn2)cc1)C(=O)Nc1ccc(I)cc1 (stereo not given) | ≥ 50 µM | 
11 | C[C@H](Oc1ccc(-c2cn(C)cn2)cc1)C(=O)Nc1nc(-c2ccc(Br)cc2)c[nH]1 | ≥ 50 µM | 
12 | O=C(C1CCCCC1)N1CCN(S(=O)(=O)c2ccc3cnccc3c2)CC1 |  | MIC [5]: 1.9 µM (≈ 0.736 µg/mL)
13 | COc1ccc(-c2c[nH]c(NC(=O)C(C)Oc3ccc(-c4cn(C)cn4)cc3)n2)cc1 (stereo not given) | ≥ 50 µM | 
14 | CC(Oc1ccc(-c2cn(C)cn2)cc1)C(=O)Nc1ccccc1 (stereo not given) | ≥ 50 µM | 
